From ChEMBL document CHEMBL4043182, “On the synthesis of quinone-based BODIPY hybrids: New insights on antitumor activity and mechanism of action in cancer cells” (Bioorg Med Chem Lett, 2017) come the findings set out here.

What is called IC50 is the concentration at which inhibition is half-maximal.

Calls of active or inactive are those of the source. The rule behind the calls is not given here.

Data set [1] relates to PC-3. Nature of the data set: Antiproliferative activity against human PC3 cells after 72 hrs by MTT assay. It is filed as functional, cell-based. The note with it: PC-3, 72 h. In outline: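 MTT reduction: cancer lines plated at 0.7×10^5 to 0.3×10^6 cells/well, V79 and L929 fibroblasts at 0.5×10^5 cells/well. Compounds in DMSO (0.1%) were given for 24 h at 0.04–40.92 µM or 72 h at 0.04–8.19 µM. Fresh medium with 0.5 mg/mL MTT was added for 3 h, then formazan was dissolved in DMSO and read at 595 nm as % of control. IC50 came from nonlinear regression with 95% CI. Doxorubicin (0.001–1.06 µM) was the positive control. Triplicate, ≥3 repeats.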
(Formazan colour is commonly taken as a measure of viable cells.)

The subject of data set [2] is L929. Nature of the data set: Cytotoxicity against mouse L929 cells after 24 hrs in presence of GSH-OEt by MTT assay. The note with it: L929, 24 h. It is filed as cell-based. The method in brief:
(§1)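 24 h MTT exposure (0.04–40.92 µM in 0.1% DMSO), with or without co-treatment with GSH ethyl ester (15 mM) to gauge the ROS contribution. MTT was 0.5 mg/mL for 3 h, with formazan dissolved in DMSO and absorbance at 595 nm expressed as % of control. Triplicate, repeated at least three times.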

Data set [3] deals with HCT-116. Nature of the data set: Geno-toxicity in human HCT116 cells assessed as induction of DNA damage at 2.5 to 10 uM treated 24 hrs post NAC addition measured after 24 hrs by alkaline comet assay. Type of data set: functional, cell-based. In outline: (§2)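 Alkaline comet assay after 24 h at 2.5, 5 and 10 µM, with or without 24 h pretreatment with 5 mM NAC. Cells were trypsinized and embedded in 0.75% low-melting agarose, then lysed at pH 10, 4 °C, ≥1 h. DNA was unwound 20 min at pH >13 and electrophoresed 20 min at 25 V, 300 mA (0.86 V/cm), then stained with ethidium bromide. 100 cells (2 slides) were scored in classes 0–4 for a damage index. Mean ± SEM, three independent experiments in triplicate.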

For data set [4], the system named is L929. As to the kind of experiment: Geno-toxicity in mouse L929 cells assessed as induction of DNA damage at 2.5 to 10 uM treated 24 hrs post NAC addition measured after 24 hrs by alkaline comet assay. Type of data set: cell-based. The following applies: l929, 24 h. In outline: as §2
Data set [5] relates to PC-3. Nature of the data set: Induction of lipid peroxidation in human PC3 cells assessed as increase in MDA levels at 2.5 to 10 uM after 24 hrs in absence of NAC by TBARS assay. It is filed as functional, cell-based. The method in brief: (§3)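 TBARS: cells were exposed 24 h, with or without 24 h prior 5 mM NAC, and lysed in Tris-HCl. Lysate was heated with TCA/0.25 M HCl and 6.7 mg/mL TBA for 15 min at 100 °C, centrifuged, and read at 532 nm. Hydrolyzed tetramethoxypropane served as standard, with values normalized to protein. H2O2 (10 µM) was the positive control. Three independent experiments in triplicate; ANOVA/Tukey.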

In data set [6] the test system is PC-3. As to the kind of experiment: Cytotoxicity against human PC3 cells after 24 hrs in presence of GSH-OEt by MTT assay. It is filed as functional, cell-based. The following applies: PC-3, 24 h. The method in brief: as §1
The nature of data set [7]: Selective index, ratio of IC50 for mouse L929 cells to IC50 for human SW620 cells. In outline:
(§4)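 Selectivity index is the ratio of the IC50 in a non-cancer murine line (V79 or L929) to the IC50 in the cancer line. […] MTT was 0.5 mg/mL for 3 h, formazan dissolved in DMSO and read at 595 nm as % of control. IC50s were derived by nonlinear regression; triplicate, at least three repeats.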

The test system of another data set is SF-295. Nature of the data set: Induction of oxidative stress in human SF295 cells assessed as total intracellular thiol levels at 5 uM treated 24 hrs post NAC addition measured after 24 hrs by spectrophotometric analysis (reference value: 4.51 +/- 0.83 microg/mg). It is filed as functional. In outline: (§5)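 Cells were pretreated 24 h with 5 mM NAC, then exposed 24 h to test compound at 5 µM. Controls received 0.1% DMSO. Extracts were prepared by sonication and HClO4 precipitation, then neutralized with KOH. Total glutathione was read by DTNB/glutathione reductase/NADPH rate at 412 nm. GSSG was measured after 4-vinylpyridine (0.1%, 1 h, RT) and GSH derived by difference. Values are normalized to protein, triplicates, three independent runs.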

The test system of data set [8] is PC-3. Nature of the data set: Induction of oxidative stress in human PC3 cells assessed as total GSH levels at 5 uM after 24 hrs by spectrophotometric analysis (reference value: 3.04 +/- 0.51 microg/mg). Type of data set: functional.
Data set [9] deals with HCT-116. Nature of the data set: Induction of lipid peroxidation in human HCT116 cells assessed as increase in MDA levels at 2.5 to 10 uM after 24 hrs in absence of NAC by TBARS assay. Type of data set: functional, cell-based. The method in brief: as §3
Data set [10] is described as follows: Selective index, ratio of IC50 for chinese hamster V79 cells to IC50 for human PC3 cells. In outline: as §4
Data set [11] relates to HCT-116. Nature of the data set: Induction of lipid peroxidation in human HCT116 cells assessed as increase in MDA levels at 2.5 to 10 uM treated 24 hrs post NAC addition measured after 24 hrs by TBARS assay. It is filed as functional, cell-based. In outline:
as §3

In data set [12] the test system is L929. Nature of the data set: Cytotoxicity against mouse L929 cells after 24 hrs in absence of GSH-OEt by MTT assay. Type of data set: cell-based. The note with it: L929, 24 h. The method in brief: as §1
The nature of data set [13]: Selective index, ratio of IC50 for chinese hamster V79 cells to IC50 for human MDA-MB-435 cells. The method in brief:
as §4

Data set [14] concerns L929. As to the kind of experiment: Induction of oxidative stress in mouse L929 cells assessed as total intracellular thiol levels at 5 uM treated 24 hrs post NAC addition measured after 24 hrs by spectrophotometric analysis (reference value: 4.87 +/- 0.25 microg/mg). The following applies: l929, 24 h. It is filed as cell-based.
The subject of data set [15] is PC-3. As to the kind of experiment: Induction of oxidative stress in human PC3 cells assessed as GSH to GSSG ratio at 5 uM treated 24 hrs post NAC addition measured after 24 hrs by spectrophotometric analysis (reference value: 2.69 +/- 0.21 microg/mg). It is filed as functional. In outline: as §5
Data set [16] concerns L929. Nature of the data set: Induction of oxidative stress in mouse L929 cells assessed as total GSSG levels at 5 uM treated 24 hrs post NAC addition measured after 24 hrs by spectrophotometric analysis (reference value: 1.05 +/- 0.33 microg/mg). The note with it: l929, 24 h. It is filed as cell-based.
Data set [17] can be described thus: Drug uptake in mitochondria of human PC3 cells at 5 uM after 10 mins by MitoTracker Red dye-based confocal microscopic analysis. It is filed as ADME, cell-based. The note with it: pc-3, 10 min. In outline:
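PC3 cells were grown in DMEM with 10% FBS, antibiotics and 2 mM L-glutamine at 37 °C, 5% CO2. Cells were incubated with compound (5 µM) plus LysoTracker Red or MitoTracker Red for 10 min at 37 °C. Live cells were imaged in phenol red-free DMEM by confocal microscopy with a 40X oil objective, exciting at 488 nm (compound) and 543 nm (tracker dyes).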

Data set [18] in a line: Selective index, ratio of IC50 for mouse L929 cells to IC50 for human HCT116 cells. The method in brief:
as §4

For data set [19], the system named is HCT-116. As to the kind of experiment: Induction of oxidative stress in human HCT116 cells assessed as total intracellular thiol levels at 5 uM treated 24 hrs post NAC addition measured after 24 hrs by spectrophotometric analysis (reference value: 5.02 +/- 0.91 microg/mg). Type of data set: functional.
For data set [20], the system named is HCT-116. As to the kind of experiment: Induction of oxidative stress in human HCT116 cells assessed as total GSH levels at 5 uM after 24 hrs by spectrophotometric analysis (reference value: 3.74 +/- 0.55 microg/mg). Type of data set: functional.

Consider `CC1(C)OC2=C(C(=O)C(=O)c3ccccc32)C1n1cc(CNC2=[N+]3C(=C(c4ccccc4)c4ccc(Cl)n4[B-]3(F)F)C=C2)nn1` (stereo unspecified), for which the IC50 in the data set on PC-3 [1] stood at 0.38 µM; with L929 [2] it was 12.4 µM; in the data set with PC-3 [6], 15.8 µM; in the data set with L929 [12], 5.91 µM. The result with HCT-116 [3], with PC-3 [5] and in the data set on HCT-116 [9] was Active. In addition, the Activity result in the data set on L929 [4] was “Toxic”; in the data set with SF-295 it was 4.72 µg/mg; in the data set with PC-3 [8], 1.35 µg/mg; in the data set on L929 [14], 5.21 µg/mg; in the data set on PC-3 [15], 2.88 µg/mg; with L929 [16], 1.24 µg/mg. Also, the values for the Activity in the data set with HCT-116 [19] and in the data set with HCT-116 [20] were 5.12 µg/mg and 1.78 µg/mg, respectively. Moreover, the Ratio IC50 worked out at 1.4 in [7], 1.7 in [10], 0.8 in [13] and 3 in [18]. Moreover, the outcome in the data set on HCT-116 [11] was inactive. Also, the Drug uptake result in [17] was “Metabolite_Notdetected”.
